One assay deals with MDA-MB-231. As to the kind of experiment: Cytotoxicity against human MDA-MB-231 cells assessed as cell viability after 48 hrs by MTT assay. The assay is classed as functional, cell-based. As to conditions: MDA-MB-231, 48 h.
In assay [1] the target is T1, Histone-lysine N-methyltransferase EHMT2 (Homo sapiens, UniProt Q96KQ7).
T1 sequence (Q96KQ7 whole entry): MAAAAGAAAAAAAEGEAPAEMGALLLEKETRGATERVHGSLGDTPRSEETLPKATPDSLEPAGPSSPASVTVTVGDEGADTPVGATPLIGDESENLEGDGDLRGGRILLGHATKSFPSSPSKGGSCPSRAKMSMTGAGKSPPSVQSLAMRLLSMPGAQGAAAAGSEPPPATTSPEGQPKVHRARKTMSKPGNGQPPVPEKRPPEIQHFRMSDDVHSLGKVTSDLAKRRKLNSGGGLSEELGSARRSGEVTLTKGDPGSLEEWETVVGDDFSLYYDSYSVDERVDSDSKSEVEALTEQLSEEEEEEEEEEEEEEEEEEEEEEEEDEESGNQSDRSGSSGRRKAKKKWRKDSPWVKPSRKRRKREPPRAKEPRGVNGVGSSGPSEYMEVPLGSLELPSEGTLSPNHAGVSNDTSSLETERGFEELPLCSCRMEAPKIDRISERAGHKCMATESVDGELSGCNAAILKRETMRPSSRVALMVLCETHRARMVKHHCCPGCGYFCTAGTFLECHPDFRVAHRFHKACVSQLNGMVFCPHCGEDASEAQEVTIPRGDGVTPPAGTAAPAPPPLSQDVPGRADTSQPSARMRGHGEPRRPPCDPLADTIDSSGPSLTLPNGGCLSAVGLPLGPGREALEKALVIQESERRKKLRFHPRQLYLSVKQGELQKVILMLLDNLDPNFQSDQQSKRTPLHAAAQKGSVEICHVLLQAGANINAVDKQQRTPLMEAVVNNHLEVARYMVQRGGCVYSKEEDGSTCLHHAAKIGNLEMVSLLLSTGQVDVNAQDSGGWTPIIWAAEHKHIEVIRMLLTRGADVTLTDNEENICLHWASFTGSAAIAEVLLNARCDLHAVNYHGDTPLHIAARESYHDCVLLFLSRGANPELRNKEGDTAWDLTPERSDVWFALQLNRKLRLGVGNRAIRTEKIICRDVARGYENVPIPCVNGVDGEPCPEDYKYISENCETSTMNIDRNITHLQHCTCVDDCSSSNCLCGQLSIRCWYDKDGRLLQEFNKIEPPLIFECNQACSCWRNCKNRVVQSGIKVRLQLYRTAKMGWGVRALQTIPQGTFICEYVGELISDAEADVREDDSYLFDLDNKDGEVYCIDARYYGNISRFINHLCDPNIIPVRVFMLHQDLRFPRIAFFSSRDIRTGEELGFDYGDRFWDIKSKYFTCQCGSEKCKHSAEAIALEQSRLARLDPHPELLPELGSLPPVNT
The assay is described as follows: Inhibition of G9a in human MDA-MB-231 cells assessed as reduction of H3K9me2 after 48 hrs by In-Cell Western assay. The class given is cell-based. The method in brief: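 In-Cell Western: MDA-MB-231 cells grown in RPMI/10% FBS were seeded at 5–10 thousand per well and treated 48 h across a concentration series. Cells were fixed in 2% formaldehyde, blocked in 1% BSA, and stained with H3K9me2 antibody (1/800, 2 h), then IR800 secondary plus DRAQ5. Three wells were stained and one kept as background. The 800 nm signal was normalized to background and DRAQ5 and expressed as % control. IC50 from a sigmoidal variable-slope fit, averaging at least duplicate runs.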

Another assay has as its system CWR22R. The assay is described as follows: Cytotoxicity against human 22Rv1 cells assessed as cell viability after 48 hrs by MTT assay. The class given is functional, cell-based. The following applies: 22Rv1, 48 h. In outline:
(§1)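 MTT viability read after 48 h inhibitor exposure. Culture media were alphaMEM + 10% FBS for 22RV1, DMEM + 10% FBS for IMR90 and MCF7, and RPMI + 10% FBS for PC3. Medium was replaced with phenol-red-free DMEM 10% FBS containing 1 mg/ml MTT for 1–2 h. Formazan was dissolved in acidified isopropanol/1% Triton and read at 570 nm minus 650 nm. EC50 came from a sigmoidal variable-slope fit, averaging at least duplicate runs.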
In general terms: Tetrazolium assays rely on reduction of a dye to a coloured formazan, in cell work by metabolically active cells.

Assay [2] is described as follows: Cytotoxicity against human […] assessed as cell viability after 48 hrs by MTT assay. The assay is classed as functional, cell-based. The method in brief: as §1
The subject of a further assay is PC-3. As to the kind of experiment: Cytotoxicity against human PC3 cells assessed as cell viability after 48 hrs by MTT assay. As to conditions: PC-3, 48 h. The class given is functional, cell-based. In outline:
as §1

The next assay relates to IMR-90. The assay is described as follows: Cytotoxicity against human IMR90 cells assessed as cell viability after 48 hrs by MTT assay. The assay is classed as cell-based. The following applies: IMR-90, 48 h. The method in brief: as §1
The target in assay [3] is T1, Histone-lysine N-methyltransferase EHMT2. As to the kind of experiment: Inhibition of G9a assessed as hydrolysis of S-adenosyl-L-homocysteine after 2 mins by SAHH-coupled fluorescence assay.
A short description of assay [4]: Ratio of EC50 for human MDA-MB-231 cells to IC50 for G9a in human MDA-MB-231 cells. In outline: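 ICW used DRAQ5-normalized H3K9me2 immunofluorescence. MTT was read at 570 nm corrected at 650 nm. Each value was a sigmoidal variable-slope fit averaged over at least duplicate runs.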
For assay [5], the target named is T1, Histone-lysine N-methyltransferase EHMT2. As to the kind of experiment: Inhibition of G9a in human HCT116 cells assessed as reduction of H3K9me2 after 48 hrs by In-Cell Western assay. The assay is classed as cell-based, HCT-116.
The target is the same in assay [6]. As to the kind of experiment: Inhibition of G9a in human PC3 cells assessed as reduction of H3K9me2 after 48 hrs by In-Cell Western assay. The assay is classed as cell-based, PC-3.
The target is the same in assay [7]. The assay is described as follows: Inhibition of G9a in p53-deficient human HCT116 cells assessed as reduction of H3K9me2 after 48 hrs by In-Cell Western assay. The assay is classed as cell-based, HCT-116.
Assay [8] shares this target. As to the kind of experiment: Inhibition of G9a in human 22Rv1 cells assessed as reduction of H3K9me2 after 48 hrs by In-Cell Western assay. The assay is classed as cell-based, CWR22R.
Assay [9] has the same target. As to the kind of experiment: Inhibition of G9a in human IMR90 cells assessed as reduction of H3K9me2 after 48 hrs by In-Cell Western assay. The class given is cell-based, IMR-90.
For assay [10] the target is unchanged. As to the kind of experiment: Inhibition of G9a in human MCF7 cells assessed as reduction of H3K9me2 after 48 hrs by In-Cell Western assay. The assay is classed as cell-based.

Where only a bound is given, the exact number is not on record here.

The EC50 is the concentration that produces a half-maximal response. Consider `COc1cc2c(NC3CCN(C)CC3)nc(N3CCCN(C)CC3)nc2cc1OCCCN1CCCC1`, for which the 50% effective concentration (EC50) with MDA-MB-231 was found to be 15000 nM.

With `COc1cc2c(NC3CCN(C)CC3)nc(N3CCCN(C)CC3)nc2cc1OCCCN1CCCCC1`, the concentration giving a half-maximal response (EC50) with MDA-MB-231 was determined as 12000 nM.

One may read the IC50 as the concentration that gives 50% inhibition. As for `COc1cc2c(NC3CCN(C)CC3)nc(N3CCCN(C)CC3)nc2cc1OCCOCCN(C)C`, the IC50 in assay [1] was determined as 11000 nM. Also, the half-maximal effective concentration (EC50) with MDA-MB-231 is above 40000 nM.

As to `COc1cc2c(NC3CCN(C(C)C)CC3)nc(C3CCCCC3)nc2cc1OCCCN1CCCC1`, the 50% effective concentration (EC50) was found to be 4500 nM in the assay on CWR22R, 7600 nM in [2], 14000 nM with PC-3 and 2300 nM in the assay on IMR-90.

Turning to `COc1cc2c(NC3CCN(C(C)C)CC3)nc(N3CCCN(C(C)C)CC3)nc2cc1OCCCN1CCCCC1`, the half-maximal inhibitory concentration (IC50) was determined as 54 nM in assay [1] and 8 nM in assay [3]. In addition, the EC50 with MDA-MB-231 came to 4100 nM.

Take `COc1cc2c(NC3CCN(C(C)C)CC3)nc(N3CCCN(C)CC3)nc2cc1OCCCN1CCCC1`: the concentration for half-maximal inhibition (IC50) is 520 nM in assay [1] and 10 nM in [3]. Further, in assay [4], the Ratio amounted to 3. For the same molecule, the EC50 with MDA-MB-231 stood at 1400 nM.

On to `CCN1CCCN(c2nc(NC3CCN(C(C)C)CC3)c3cc(OC)c(OCCCN4CCCC4)cc3n2)CC1`, for which the IC50 in assay [1] was determined as 470 nM. Moreover, the Ratio in [4] was found to be 4. The EC50 with MDA-MB-231 was 1700 nM.

Regarding `COc1cc2c(NC3CCN(C(C)C)CC3)nc(N3CCCN(C(C)C)CC3)nc2cc1OCCCN1CCCC1`, the values for the half-inhibitory concentration (IC50) in assay [1] and in assay [3] were 340 nM and 2 nM, respectively. For the same molecule, the Ratio in assay [4] is listed as 13. Also, the concentration for a half-maximal effect (EC50) in the assay with MDA-MB-231 was determined as 4500 nM.

With `COc1cc2c(NC3CCN(C(C)C)CC3)nc(N3CCCN(C4CCCCC4)CC3)nc2cc1OCCCN1CCCC1`, the IC50 in [1] is 100 nM; in assay [3] it was 22 nM. In assay [4], the Ratio worked out at 7. For the same molecule, the EC50 in the assay on MDA-MB-231 worked out at 730 nM.

On to `COc1cc2c(NC3CCN(C(C)C)CC3)nc(N3CCCN(CC4CCCCC4)CC3)nc2cc1OCCCN1CCCC1`, for which the half-inhibitory concentration (IC50) in [1] is 93 nM. The Ratio in assay [4] was found to be 8. In addition, in the assay on MDA-MB-231, the concentration for a half-maximal effect (EC50) stood at 760 nM.

Regarding `COc1cc2c(NC3CCN(C(C)C)CC3)nc(N3CCCN(c4ccccc4)CC3)nc2cc1OCCCN1CCCC1`, the values for the half-maximal inhibitory concentration (IC50) in [1] and in assay [3] were 220 nM and 10 nM, respectively. Moreover, the Ratio in assay [4] turned out to be 10. In addition, in the assay with MDA-MB-231, the concentration giving a half-maximal response (EC50) came to 2100 nM.

With `COc1cc2c(NC3CCN(C(C)C)CC3)nc(N3CCCN(Cc4ccccc4)CC3)nc2cc1OCCCN1CCCC1`, the IC50 amounted to 58 nM in assay [1] and 9 nM in assay [3]. In addition, in [4], the Ratio is on record as 10. For the same molecule, in the assay on MDA-MB-231, the EC50 is 600 nM.

On to `COc1cc2c(NC3CCN(C(C)C)CC3)nc(N3CCCCC3)nc2cc1OCCCN1CCCC1`, for which the figures for the half-inhibitory concentration (IC50) in assay [1] and in assay [3] were 150 nM and 16 nM, respectively. Besides, in assay [4], the Ratio turned out to be 47. Moreover, in the assay on MDA-MB-231, the EC50 amounted to 7000 nM.

In the case of `COc1cc2c(NC3CCN(C(C)C)CC3)nc(N3CCCCCC3)nc2cc1OCCCN1CCCC1`, the half-maximal inhibitory concentration (IC50) worked out at 100 nM in [1] and 20 nM in [3]. Moreover, the Ratio in [4] is 57. In addition, the concentration for a half-maximal effect (EC50) in the assay on MDA-MB-231 was found to be 5700 nM.

Take `COc1cc2c(NC3CCN(C(C)C)CC3)nc(C3CCCCC3)nc2cc1OCCCN1CCCCC1`: the IC50 in assay [1] stood at 260 nM; in [3], 110 nM. Moreover, the 50% effective concentration (EC50) in the assay on MDA-MB-231 came out at 7600 nM.

In the case of `COc1cc2c(NC3CCN(C(C)C)CC3)nc(C3CCCCC3)nc2cc1OCCOCCN(C)C`, the values for the IC50 in [1] and in [3] were 180 nM and 21 nM, respectively. The EC50 with MDA-MB-231 was found to be 13000 nM.

Take `COc1cc2c(NC3CCN(CC4CCCCC4)CC3)nc(N3CCCN(C(C)C)CC3)nc2cc1OCCCN1CCCCC1`: the 50% inhibitory concentration (IC50) in assay [5] is 51 nM; in assay [1] it was 25 nM; in assay [6], 26 nM; in assay [7], 72 nM; in assay [8], 24 nM; in [9], 46 nM. The concentration for half-maximal inhibition (IC50) in assay [3] amounted to 4 nM; in assay [10] it was 18 nM. Further, the EC50 with MDA-MB-231 was 2800 nM.

As for `COc1cc2c(NC3CCN(C4CCCCC4)CC3)nc(N3CCCN(C)CC3)nc2cc1OCCCN1CCCCC1`, the concentration for half-maximal inhibition (IC50) in assay [1] turned out to be 56 nM; in [3], 11 nM. The EC50 with MDA-MB-231 stood at 2900 nM.

Turning to `COc1cc2c(NC3CCN(C(C)C)CC3)nc(N3CCCCCC3)nc2cc1OCCCN1CCCCC1`, the values for the half-inhibitory concentration (IC50) in assay [1] and in assay [3] were 240 nM and 31 nM, respectively. Further, the EC50 with MDA-MB-231 is 6600 nM.

In the case of `COc1cc2c(NC3CCN(C)CC3)nc(N3CCCN(C)CC3)nc2cc1OCCCN(C)C`, the concentration giving a half-maximal response (EC50) with MDA-MB-231 is 34000 nM.
